Wee1 stabilizer – Wee1 degradation inhibitors, primary screen, cell-based, HeLa, Wee1K328M-luciferase, luminescence; Wee1-like protein kinase (Homo sapiens), P30291; HeLa Luc-Wee1K328M stability; 100% = proteasome inhibitor MG132 effect; reporter increase, % at 5 µM; hit rate 1.2% among 220,000;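 active means activation above the mean of all tested compounds plus 3 SD, set per screening run, cut at about 8.8% in these data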;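 further: cells exposed to compound for 20 h before luminescence read; 0% = DMSO alone and 100% = MG132 at 30 µM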
RanGTP-Impb inh – inhibitors of RanGTP-importin-beta interaction, primary screen, biochemical, FRET, CFP-Ran, YFP-importin-beta, homogeneous; Ran GTPase (GTP-bound) - importin-beta complex; cell-free CFP-Ran/YFP-importin-beta FRET ratio; inhibition, % (test concentration not listed); hit rate 1.1% among 300,000; AID 2216, 2009;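 active means more than half of the replicate wells show a fall in the fluorescence ratio signal beyond about 16%, limit read from the data, passing the limit was not always enough; inconclusive means exactly half of the replicate wells pass the set limit; inactive means fewer than half of replicates pass the limit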;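 further: 0% = DMSO wells and 100% = Ran loaded with GDP instead of GTP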
Runt-SMMHC FRET – inhibitors of RUNX1 Runt–CBFb-SMMHC binding, primary screen, biochemical, FRET, Cerulean-Runt, Venus-CBFb-SMMHC, uHTS; Cerulean-Runt/Venus-CBFb-SMMHC FRET ratio 530/480, 1 h; hit rate 0.74% among 220,000; inhibition, % at 20 µM; AID 1434, 2008;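 active means mean inhibition across duplicate retests at 20 µM reaching about 50%, limit read from the data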;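 further: 0% = DMSO wells and 100% = wells with excess untagged CBFb-SMMHC; inhibitors lower the FRET ratio by blocking Runt binding to CBFb-SMMHC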
Runt-CBFb FRET – inhibitors of RUNX1 Runt–CBFb binding, primary screen, biochemical, FRET, Cerulean-Runt, Venus-CBFb, uHTS. Runt-related transcription factor 1 (Homo sapiens) + Core-binding factor subunit beta …. Cerulean-Runt/Venus-CBFb FRET ratio 530/480, 1 h. inhibition, % at 20 µM. hit rate 0.46% among 220,000. AID 1496, 2009;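 active means inhibition over about 50% at 20 µM in the single-dose screen, limit read from the data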;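 further: 0% = DMSO wells and 100% = excess unlabeled CBFb competitor control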
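Schedule: protein complex preformed 1 h, compound exposure 1 h, room temperature, dark; test system: Cerulean-labeled Runt domain protein; amount: 100 nM per protein; buffer or medium: Tris 50 mM pH 7.5, KCl, K2SO4, 0.01% BSA; read-out: loss of energy transfer signal; detection: FRET fluorescence; controls: 5 µM unlabeled CBFb as full-inhibition high control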
HMGR II inh – inhibitors of E. faecalis class II HMGR, primary screen, biochemical, Enterococcus faecalis. purified E. faecalis HMGR, NADPH absorbance 340 nm kinetic. inhibition, % at 10 µM. hit rate 0.41% among 190,000;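 active means inhibition above a set limit, the median over all tested compounds plus 3 SD, cut at about 9.5% in these data; inconclusive means no clear call, values can overlap the other calls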;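 further: enzyme runs in reverse so mevalonate oxidation gives rising NADPH absorbance; 0% = complete reaction with DMSO and 100% = background rate lacking mevalonate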
PHOSPHO1 inh – PubChem AID 1565 | Phosphoethanolamine/phosphocholine phosphatase (Homo sapiens), Q8TCT1 | hit rate 1.1% among 290,000 | inhibition, % at 13.3 µM | recombinant PHOSPHO1, absorbance phosphatase assay; in the data active means inhibition above about 60%
Target sequence (Q8TCT1 whole entry, looked up): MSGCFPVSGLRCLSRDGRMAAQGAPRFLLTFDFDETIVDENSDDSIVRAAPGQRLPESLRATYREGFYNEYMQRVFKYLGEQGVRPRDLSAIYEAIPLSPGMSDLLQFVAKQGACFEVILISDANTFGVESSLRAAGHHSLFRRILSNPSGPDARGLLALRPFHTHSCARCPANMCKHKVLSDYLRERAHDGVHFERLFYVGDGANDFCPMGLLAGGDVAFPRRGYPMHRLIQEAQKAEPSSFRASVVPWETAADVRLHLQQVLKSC
Active calls of the source: *; ? = inconclusive; . = no result shown. Sampled rows, rich in hits. Any-hit rate of the full collection: about 3.4%.

SMILES	Wee1 stabilizer	RanGTP-Impb inh	Runt-SMMHC FRET	Runt-CBFb FRET	HMGR II inh	PHOSPHO1 inh
COc1cccc(Nc2ncnc3sccc23)c1	.	?	.	.	.	23.7
CC(=O)Nc1ccc(S(=O)(=O)Nn2cnnc2)cc1	2.6	2.2	-3.4	-0.1	-4.4	47.0
CCCCn1c(N)c(N(CCOC)C(=O)c2cccc(N3C(=O)c4ccccc4C3=O)c2)c(=O)[nH]c1=O	.	-0.2	.	.	.	.
CCOC(=O)c1c(C)n(-c2ccc(F)cc2)c2ccc(O)cc12	.	1.5	.	.	.	24.1
Cc1cc(C)nc(NS(=O)(=O)c2ccc(NC(=O)CSc3ncn[nH]3)cc2)n1	3.8	-1.6	2.7	-0.5	2.1	61.8*
COCCNc1cc(C)c(C#N)c2nc3ccccc3n12	0.5	24.7*	44.3	17.4	-3.8	4.7
CCC(=O)N(Cc1ccco1)c1nc(-c2ccc(OC)cc2)cs1	-2.2	-0.5	-13.1	-1.3	11.6*	21.9
COC(=O)N1CCN(CCc2ccccc2)CC1	-2.4	-2.4	-0.1	2.3	12.8*	33.9
O=C(NCc1ccco1)/C(=C\c1ccc(F)cc1)NC(=O)c1ccco1	.	4.1	.	.	.	26.5
Cc1ccc(N2C(=O)C3NN=C(C(=O)OCc4ccccc4)C3C2=O)c(C)c1 (centres undefined)	-3.7	-0.7	-2.0	-2.9	-5.2	0.2
CCOc1cc(/C=C(\C#N)C(=O)Nc2cccc(C(=O)O)c2)ccc1OCc1ccccc1Cl	.	78.1*	.	.	.	2.1
Cc1nc(NCc2ccccc2)sc1C(=O)Nc1ccccc1	1.2	-0.4	-0.7	-2.0	-1.7	68.1*
Cc1ccc(/C=N/c2sc3c(c2C(N)=O)CCCC3)o1	-1.6	3.1	1.9	9.2	-4.8	-152.0
CC(=O)c1ccc2c(c1)c(C#N)c1ccccc1[n+]2[O-]	.	68.3*	.	.	.	40.4
CCCn1c(O)c(N=NC(=O)CNC(=O)c2ccncc2)c2ccccc21	.	4.5	.	.	.	54.1
OC(C#Cc1ccccn1)c1cccs1 (centres undefined)	-0.7	-2.9	7.9	1.3	-3.5	60.5*
CC(C)(C)OC(=O)NCCC(=O)Oc1ccc2ccc(=O)oc2c1	-1.6	5.5	67.9*	42.7	-4.5	18.2
CCCCOC1(c2ccccc2)NC(=S)NN=C1c1ccccc1 (centres undefined)	-0.8	-2.0	9.4	10.6	3.1	71.3*
S=c1[nH]nc(C2CC2)n1Cc1ccco1	-1.6	-0.3	2.3	10.6	1.7	80.9*
CC(C)(C)c1ccc(COC(=O)Nc2ccc(F)cc2)cc1	-0.2	-2.8	-2.4	-1.1	-5.9	1.0
CCOC(=O)c1cc(S(=O)(=O)Nc2ccc(F)cc2F)cn1C	.	2.7	.	.	.	58.3
O=C(Cc1cn2ccsc2n1)Nc1nc2c(s1)CN(Cc1ccccc1)CC2	1.8	11.1	77.1*	47.3	-3.7	43.1
CCC1CCCCN1CCCNC(=O)Cn1nc(C)n2nc(-c3ccccc3)cc2c1=O (centres undefined)	.	-0.5	.	.	.	24.2
Cc1cc(/C=N/NC(N)=S)c(O)c(/C=N/NC(N)=S)c1	1.3	60.3*	42.9	-137.2	.	-90.9
COc1ccc(Cn2c(O)c(C=Nc3ccc(C)cc3)c3ccccc3c2=O)cc1	-0.8	-3.6	-83.9	-55.3	-4.9	-2.5
SMILES	Wee1 stabilizer	RanGTP-Impb inh	Runt-SMMHC FRET	Runt-CBFb FRET	HMGR II inh	PHOSPHO1 inh
COc1ccc(C(=O)N[C@H](C(=O)Nc2nc3ccccc3[nH]2)C(C)C)cc1	9.0*	-1.9	-0.3	0.3	-7.7	31.9
COC(=O)c1nc(NNC(=O)c2ccccc2)sc1-c1ccccc1	.	-0.3	.	.	.	.
CC(=O)c1ccc(OCC(O)CN(C)Cc2cccs2)cc1 (centres undefined)	-3.0	1.9	1.7	-0.9	-0.4	-3.5
CCn1nc(NS(=O)(=O)c2ccccc2)c2cc3ccccc3nc21	.	1.7	.	.	.	59.4
O=C(CSc1nnnn1C1CCCC1)Nc1ccc(F)cc1	0.7	0.6	1.5	-3.6	2.8	62.3*
COC(=O)c1sc(S(=O)(=O)NCCCN(C)C)c(C(=O)OC)c1C	-1.7	2.7	-0.2	-0.9	3.6	79.8*
O=C(O)CCCN1C(=O)/C(=C/c2ccc(-c3nc4ccccc4s3)o2)SC1=S	2.5	-1.8	-1.6	19.1	-9.6	69.3*
COc1cc(/C=N/c2oc(-c3ccccc3)cc2C#N)ccc1O	2.5	0.2	6.0	8.6	10.1*	21.5
N#CC1=C2SCN(c3ccccc3)CN2C(=O)CC1c1ccccc1Cl (centres undefined)	-2.6	-2.9	30.4	18.8	-6.3	85.7*
N#CC1=C2SCN(Cc3ccccc3)CN2C(=O)CC1c1ccccc1F (centres undefined)	1.9	?	48.9	30.0	3.0	82.8*
O=C(CCCC(=O)c1ccccc1)Nc1ccc(O)cc1	.	-2.6	.	.	.	.
CCCSC1=N/C(=C\C=C\c2ccco2)C(=O)S1	-2.3	-6.6	-8.7	8.8	-2.9	89.7*
COC(=O)/C(C#N)=C1/C=Cc2ccccc2N1C	0.6	0.2	-2.0	-2.2	-2.6	15.0
COc1ccc(OCCN2C(=O)c3ccccc3C2=O)cc1	2.2	5.6	-1.0	0.9	-4.0	36.5
N#Cc1ccsc1NC(=O)CN1CCN(S(=O)(=O)c2ccccc2C(F)(F)F)CC1	1.3	-2.2	-2.0	0.6	-2.2	-32.6
Cc1cccn2c(=O)c3cc(C(=O)O)n(C)c3nc12	0.9	-1.1	28.5	11.8	0.3	-1.5
O=C(O)c1ccccc1C(=O)Nc1ccc(-n2nccc2C(F)(F)F)cc1	0.1	1.4	0.6	-1.7	.	46.5
COc1cc(C(c2nnnn2C2CCCC2)N2CCc3ccccc3C2)ccc1O (centres undefined)	-0.6	3.1	14.1	15.6	-4.3	77.4*

Bioassay records (PubChem BioAssay)
